Source: ChEMBL document CHEMBL1155468, “Syntheses and evaluation of anticonvulsant profile and teratogenicity of novel amide derivatives of branched aliphatic carboxylic acids with 4-aminobenzensulfonamide” (J Med Chem, 2010)
Activity calls are given as the source filed them. No cut-off for these calls is given here.

How the values were obtained:
Mus musculus [1] = assay: Anticonvulsant activity in CF1 albino mouse assessed as inhibition of maximal electroshock-induced seizures at 30 mg/kg, ip after 0.5 hrs; type: functional, organism-based; set-up: dose 30 mg/kg
In short: (§1)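 Test compounds suspended in 0.5% methylcellulose and given ip to adult male CF no. 1 albino mice (18-25 g) at 0.01 mL/g body weight before maximal electroshock challenge.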

Mus musculus [2] = assay: Anticonvulsant activity in CF1 albino mouse assessed as inhibition of subcutaneous pentylenetetrazole-induced seizures at 300 mg/kg, ip after 0.5 hrs; type: functional, organism-based; set-up: dose 300 mg/kg
In short: (§2)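 Adult male CF no. 1 albino mice (18-25 g) dosed ip with compound suspended in 0.5% methylcellulose (0.01 mL/g). Convulsant: pentylenetetrazol dissolved in 0.9% saline as a 0.85% solution for mice, given subcutaneously.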

Mus musculus [3] = assay: Neurotoxicity in CF1 albino mouse assessed as motor impairment at 100 mg/kg, ip after 0.5 hrs; type: toxicity, organism-based; set-up: dose 100 mg/kg, route intraperitoneal; conditions: in vivo
Mus musculus [4] = assay: Anticonvulsant activity in CF1 albino mouse assessed as inhibition of subcutaneous pentylenetetrazole-induced seizures at 300 mg/kg, ip after 4 hrs; type: functional, organism-based; set-up: dose 300 mg/kg; in short: as §2
Mus musculus [5] = assay: Teratogenic effect in SWV mouse assessed as resorptions at 325 mg/kg, ip administered on morning of day 8 of gestation; type: toxicity, organism-based; set-up: dose 325 mg/kg, route intraperitoneal; conditions: in vivo
Mus musculus [6] = assay: Teratogenic effect in SWV mouse assessed as resorptions at 805 mg/kg, ip administered on morning of day 8 of gestation; type: toxicity, organism-based; set-up: dose 805 mg/kg, route intraperitoneal; conditions: in vivo
Mus musculus [7] = assay: Anticonvulsant activity in CF1 albino mouse assessed as inhibition of maximal electroshock-induced seizures at 300 mg/kg, ip after 0.5 hrs; type: functional, organism-based; set-up: dose 300 mg/kg; in short: as §1
Mus musculus [8] = assay: Anticonvulsant activity in CF1 albino mouse assessed as inhibition of subcutaneous pentylenetetrazole-induced seizures at 100 mg/kg, ip after 4 hrs; type: functional, organism-based; set-up: dose 100 mg/kg; in short: as §2
Mus musculus [9] = assay: Teratogenic effect in SWV mouse assessed as resorptions at 537 mg/kg, ip administered on morning of day 8 of gestation; type: toxicity, organism-based; set-up: dose 537 mg/kg, route intraperitoneal; conditions: in vivo
Mus musculus [10] = assay: Neurotoxicity in CF1 albino mouse assessed as motor impairment at 30 mg/kg, ip after 0.5 hrs; type: toxicity, organism-based; set-up: dose 30 mg/kg, route intraperitoneal; conditions: in vivo
Mus musculus [11] = assay: Teratogenic effect in SWV mouse assessed as fetuses with neural tube deffects at 325 mg/kg, ip administered on morning of day 8 of gestation; type: toxicity, organism-based; set-up: dose 325 mg/kg, route intraperitoneal; conditions: in vivo
Mus musculus [12] = assay: Teratogenic effect in SWV mouse assessed as resorptions at 164 mg/kg, ip administered on morning of day 8 of gestation; type: toxicity, organism-based; set-up: dose 164 mg/kg, route intraperitoneal; conditions: in vivo
Mus musculus [13] = assay: Neurotoxicity in CF1 albino mouse assessed as motor impairment at 300 mg/kg, ip after 4 hrs; type: toxicity, organism-based; set-up: dose 300 mg/kg, route intraperitoneal; conditions: in vivo
Mus musculus [14] = assay: Teratogenic effect in SWV mouse assessed as live fetuses at 164 mg/kg, ip administered on morning of day 8 of gestation; type: toxicity, organism-based; set-up: dose 164 mg/kg, route intraperitoneal; conditions: in vivo
Mus musculus [15] = assay: Neurotoxicity in CF1 albino mouse assessed as motor impairment at 300 mg/kg, ip after 0.5 hrs; type: toxicity, organism-based; set-up: dose 300 mg/kg, route intraperitoneal; conditions: in vivo
Rattus norvegicus = assay: Neurotoxicity in Sprague-Dawley rat assessed as motor impairment at 30 mg/kg, po after 0.25 to 4 hrs; conditions: in vivo
Mus musculus [16] = assay: Teratogenic effect in SWV mouse assessed as live fetuses at 537 mg/kg, ip administered on morning of day 8 of gestation; type: toxicity, organism-based; set-up: dose 537 mg/kg, route intraperitoneal; conditions: in vivo
Mus musculus [17] = assay: Anticonvulsant activity in CF1 albino mouse assessed as inhibition of maximal electroshock-induced seizures at 30 mg/kg, ip after 4 hrs; type: functional, organism-based; set-up: dose 30 mg/kg; in short: as §1
Mus musculus [18] = assay: Anticonvulsant activity in CF1 albino mouse assessed as inhibition of maximal electroshock-induced seizures at 300 mg/kg, ip after 4 hrs; type: functional, organism-based; set-up: dose 300 mg/kg; in short: as §1
Mus musculus [19] = assay: Anticonvulsant activity in CF1 albino mouse assessed as inhibition of subcutaneous pentylenetetrazole-induced seizures at 100 mg/kg, ip after 0.5 hrs; type: functional, organism-based; set-up: dose 100 mg/kg; in short: as §2
Mus musculus [20] = assay: Teratogenic effect in SWV mouse assessed as live fetuses at 325 mg/kg, ip administered on morning of day 8 of gestation; type: toxicity, organism-based; set-up: dose 325 mg/kg, route intraperitoneal; conditions: in vivo
Mus musculus [21] = assay: Neurotoxicity in CF1 albino mouse assessed as motor impairment at 100 mg/kg, ip after 4 hrs; type: toxicity, organism-based; set-up: dose 100 mg/kg, route intraperitoneal; conditions: in vivo
Mus musculus [22] = assay: Anticonvulsant activity in CF1 albino mouse assessed as inhibition of subcutaneous pentylenetetrazole-induced seizures at 30 mg/kg, ip after 0.5 hrs; type: functional, organism-based; set-up: dose 30 mg/kg; in short: as §2
Mus musculus [23] = assay: Anticonvulsant activity in CF1 albino mouse assessed as inhibition of maximal electroshock-induced seizures at 100 mg/kg, ip after 0.5 hrs; type: functional, organism-based; set-up: dose 100 mg/kg; in short: as §1
Mus musculus [24] = assay: Anticonvulsant activity in CF1 albino mouse assessed as inhibition of subcutaneous pentylenetetrazole-induced seizures at 30 mg/kg, ip after 4 hrs; type: functional, organism-based; set-up: dose 30 mg/kg; in short: as §2
Mus musculus [25] = assay: Teratogenic effect in SWV mouse assessed as fetuses with neural tube deffects at 537 mg/kg, ip administered on morning of day 8 of gestation; type: toxicity, organism-based; set-up: dose 537 mg/kg, route intraperitoneal; conditions: in vivo
Mus musculus [26] = assay: Teratogenic effect in SWV mouse assessed as fetuses with neural tube deffects at 164 mg/kg, ip administered on morning of day 8 of gestation; type: toxicity, organism-based; set-up: dose 164 mg/kg, route intraperitoneal; conditions: in vivo
Mus musculus [27] = assay: Neurotoxicity in CF1 albino mouse assessed as motor impairment at 30 mg/kg, ip after 4 hrs; type: toxicity, organism-based; set-up: dose 30 mg/kg, route intraperitoneal; conditions: in vivo

CCC(CC(C)C)C(=O)Nc1ccc(S(N)(=O)=O)cc1 (stereo not drawn) was tested, and the Activity (Mus musculus [1]) was “inactive”, the Activity (Mus musculus [2]) was “inactive” and the Activity (Mus musculus [3]) was “Non-toxic”. The Activity (Mus musculus [4]) was “inactive”, the Activity (Mus musculus [5]) was 49.6% and the Activity (Mus musculus [6]) was 100%. The Activity (Mus musculus [7]) was “inactive”, the Activity (Mus musculus [8]) was “inactive” and the Activity (Mus musculus [9]) was 96.2%. The Activity (Mus musculus [10]) was “Non-toxic”, the Activity (Mus musculus [11]) was 22.7% and the Activity (Mus musculus [12]) was 6.6%. For the same compound, the Activity (Mus musculus [13]) was “Non-toxic”, the Activity (Mus musculus [14]) was 95.4% and the Activity (Mus musculus [15]) was “Non-toxic”. For the same compound, the Activity (Rattus norvegicus) was “Non-toxic”, the Activity (Mus musculus [16]) was 3.8% and the Activity (Mus musculus [17]) was “inactive”. For the same compound, the Activity (Mus musculus [18]) was “Active”, the Activity (Mus musculus [19]) was “inactive” and the Activity (Mus musculus [20]) was 50.4%. For the same compound, the Activity (Mus musculus [21]) was “Non-toxic”, the Activity (Mus musculus [22]) was “inactive” and the Activity (Mus musculus [23]) was “inactive”. The Activity (Mus musculus [24]) was “inactive”, the Activity (Mus musculus [25]) was 50% and the Activity (Mus musculus [26]) was 0.9%. For the same compound, the Activity (Mus musculus [27]) was “Non-toxic”.
